Test results: publication PMC11831733 (RSC Advances, 2025)
Values after ≈ are worked out from the molar mass of the structure shown.

How the values were obtained:
C. acutatum (BCC 58146) = assay: microbe, parasite or virus in culture; type: cell-based; conditions: Colletotrichum acutatum, read-out: Anti-phytopathogenic fungal (MIC, μM) C. acutatum
[1] = tested on: A. brassicicola (BCC 42724); assay: microbe, parasite or virus in culture; type: cell-based; conditions: Alternaria brassicicola, read-out: Anti-phytopathogenic fungal (MIC, μM) A. brassicicola
[2] = tested on: all cell lines tested (Plasmodium falciparum, mammalian, and fungal); assay: Antiproliferative activity over all cell lines tested; type: cell-based; conditions: P. falciparum, mammalian and fungal cells
[3] = Cytotoxicity, resazurin microplate assay; type: cell-based; conditions: human, NCI-H187 cells (human small-cell lung cancer, ATCC CRL-5804)
Method in brief: (§1)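 Test compound and cell suspension were combined in triplicate wells and kept at 37 °C in humidified 5% CO2 for 3 d (MCF-7) or 5 d (NCI-H187). A 62.6 μg mL−1 resazurin solution was then added, followed by 4 h at 37 °C. Fluorescence was read bottom-mode at excitation 530 nm and emission 590 nm, and the blank was subtracted.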

[4] = Cytotoxicity, resazurin microplate assay; type: cell-based; conditions: human, MCF-7 cells (human breast cancer, ATCC HTC-22)
Method in brief: as §1

[5] = tested on: Vero cells (African green monkey kidney fibroblast); assay: in vitro; type: cell-based; conditions: read-out: Cytotoxicity (IC50, μM) Vero
in vitro = type: cell-based, African green monkey; conditions: African green monkey, Cytotoxicity (IC50, μM) Vero

Compound | MIC (C. acutatum (BCC 58146)) | MIC [1] | antiproliferative activity profile (in words) [2] | IC50 at 5 d [3] | IC50 at 3 d [4] | IC50 [5] | IC50 at 4 d (in vitro)
C[C@@H]1[C@H](O)[C@@H](C)/C=C/C=C/C=C/C=C/C=C/C=C/C=C/[C@H](O[C@@H]2O[C@H](C)[C@@H](O)[C@H](N)[C@@H]2O)C[C@@H]2O[C@](O)(C[C@@H](O)C[C@@H](O)[C@H](O)CC[C@@H](O)C[C@@H](O)CC(=O)O[C@H]1C)C[C@H](O)[C@H]2C(=O)O [Amphotericin B, reference compound] | 3.4 µM (≈ 3.14 µg/mL) | 1.7 µM (≈ 1.57 µg/mL) | – | – | – | – | –
COc1cc(O)c2c(=O)c3c(O)cc(C)cc3oc2c1O [Compound 1, 1,5,8-trihydroxy-6-methoxy-3-methylxanthone] | > 174 µM | > 174 µM | active only against mammalian cell lines | 19 µM | > 174 µM | 58.9 µM | 58.9 µM
COc1cc(O)c2c(=O)c3c(O)cc(C)cc3oc2c1OC [Compound 2, 1,8-dihydroxy-5,6-dimethoxy-3-methylxanthone] | > 165 µM | > 165 µM | – | > 165 µM | > 165 µM | – | > 165 µM
COc1cc2oc3cc(C)cc(O)c3c(=O)c2c(C)c1O [Compound 3, 1,7-dihydroxy-6-methoxy-3,8-dimethylxanthone] | > 175 µM | > 175 µM | – | > 175 µM | > 175 µM | – | > 175 µM
CCC(=O)c1cc(OC)cc2oc3cc(C)cc(O)c3c(=O)c12 [Compound 4, 1-hydroxy-6-methoxy-3-methyl-8-propionylxanthone] | > 160 µM | > 160 µM | active only against mammalian cell lines | > 160 µM | 42.5 µM | – | > 160 µM
O=C(O)CCC(=O)OCCc1ccccc1 [Compound 7, 4-oxo-4-phenethoxybutanoic acid] | > 225 µM | > 225 µM | – | > 225 µM | > 225 µM | – | > 225 µM
COc1cccc2c1C(=O)c1c(O)c3c(c(O)c1C2=O)C[C@@](O)(C(=O)CO)C[C@@H]3O[C@H]1C[C@H](N)[C@H](O)[C@H](C)O1 [Doxorubicin, reference compound] | – | – | – | 0.2 µM | 11.9 µM | – | –
